# In ChEMBL document CHEMBL1148398, “Design, synthesis, and biological evaluation of thio-containing compounds with serum HDL-cholesterol-elevating properties” (2004):
# Assays:
# [1] = test system: Cricetinae gen. sp.; test: Percent change in triglycerides following oral administration of compound in hypercholesterolemic hamsters at 100 mg/kg/day for 14 days; assay type: functional
# Outline: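 Male Syrian Golden hamsters pre-fed chow plus 0.25% cholesterol for 2 weeks and kept on it. Dosed 100 mg/kg/day by oral gavage in 2% Tween 80/saline for 14 days. Serum total cholesterol and glycerol-blanked triglycerides read enzymatically; lipoproteins separated by FPLC with cholesterol measured in each fraction. % change versus vehicle controls; six per group, p < 0.05.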
# [2] = test system: Cricetinae gen. sp.; test: Effect of compound on high-density lipoprotein cholesterol levels in 2nd group of cholesterol-fed male hamsters at 10 mg/kg/day after 14 days of treatment; assay type: functional, organism-based
# [3] = test system: Cricetinae gen. sp.; test: Effect of compound on liver weight in 2nd group of cholesterol-fed male hamsters at 10 mg/kg/day after 14 days of treatment; assay type: functional
# Outline: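 Male Syrian Golden hamsters, 90–100 g, fed chow plus 0.25% cholesterol for 2 weeks before and throughout dosing. Compound suspended in 2% Tween 80 in saline, given by oral gavage for 14 days; vehicle controls. Fasted 4 h, last dose 2 h before sacrifice, then weighed and blood and liver collected. Liver enzymes read on a clinical analyzer. Six per group, mean ± SEM.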
# [4] = test system: Rattus norvegicus; test: Effect of compound on gain in body weight in 6th group of normal chow-fed male rats after a dose of 50 mg/kg/day; assay type: functional
# Outline: (§1)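 Male Sprague–Dawley CD rats (60–80 g) on standard chow under a reversed 12 h light/dark cycle. Compound was suspended in 1.3% Tween 80/0.25% CMC and given as a single daily oral gavage dose for 4 days. Rats were fasted overnight and killed 24 h after the last dose. Serum ALT, AST, ALKP and LDH were read on a clinical analyzer. Weight gain was start versus end weight. Mean ± SEM, n = 6.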
# [5] = test system: Rattus norvegicus; test: Percent change in total plasma cholesterol in hypercholesterolemic rats dosed at 100 mg/kg/day for 8 days; assay type: functional
# [6] = test system: Rattus norvegicus; test: Effect of compound on alanine aminotransferase (ALT) levels in 2nd group of normal chow-fed male rats after a dose of 2 mg/kg/day; assay type: functional, organism-based; outline: as §1
# [7] = test system: Rattus norvegicus; test: Effect of compound on alanine aminotransferase (ALT) levels in 3rd group of normal chow-fed male rats after a dose of 5 mg/kg/day; assay type: functional, organism-based; outline: as §1
# [8] = test system: Rattus norvegicus; test: Effect of compound on alanine aminotransferase (ALT) levels in 5th group of normal chow-fed male rats after a dose of 20 mg/kg/day; assay type: functional, organism-based; outline: as §1
# [9] = test system: Rattus norvegicus; test: Effect of compound on alkaline phosphatase (ALKP) levels in 4th group of normal chow-fed male rats after a dose of 10 mg/kg/day; assay type: functional, organism-based; outline: as §1
# [10] = test system: Rattus norvegicus; test: Effect of compound on aspartate aminotransferase (AST) levels in 5th group of normal chow-fed male rats after a dose of 20 mg/kg/day; assay type: functional, organism-based; outline: as §1
# [11] = test system: Rattus norvegicus; test: Effect of compound on liver weight in 4th group of normal chow-fed male rats after a dose of 10 mg/kg/day; assay type: functional
# Outline: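 Male Sprague–Dawley CD rats, 60–80 g, on chow with a reverse 12 h light/dark cycle. Given one oral gavage dose daily for 4 days, suspended in 1.3% Tween 80/0.25% CMC. Fasted overnight and sacrificed 24 h after the last dose for blood and liver. Serum liver enzymes read on a clinical analyzer. Six per group, mean ± SEM.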
# [12] = test system: Rattus norvegicus; test: Effect of compound on high-density lipoprotein cholesterol levels in 4th group of normal chow-fed male rats after a dose of 10 mg/kg/day; assay type: functional, organism-based
# [13] = test system: Rattus norvegicus; test: Effect of compound on low-density lipoprotein cholesterol levels in 1st group of normal chow-fed male rats after a dose of 1 mg/kg/day; assay type: functional, organism-based
# Outline: (§2)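 Male Sprague–Dawley CD rats, 60–80 g, on standard chow with reverse 12 h light/dark cycle. One oral gavage dose daily for 4 days, suspended in 1.3% Tween 80 and 0.25% CMC. Fasted overnight; sacrificed 24 h after the last dose. Serum TC on clinical analyzer, lipoproteins by FPLC with cholesterol per fraction, T4 on analyzer. Mean ± SEM, six rats per group.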
# [14] = test system: Rattus norvegicus; test: Effect of compound on low-density lipoprotein cholesterol levels in 3rd group of normal chow-fed male rats after a dose of 5 mg/kg/day; assay type: functional, organism-based; outline: as §2
# [15] = test system: Rattus norvegicus; test: Effect of compound on low-density lipoprotein cholesterol levels in 4th group of normal chow-fed male rats after a dose of 10 mg/kg/day; assay type: functional, organism-based; outline: as §2
# [16] = test system: Rattus norvegicus; test: Effect of compound on serum apolipoprotein A1 concentration in chow-fed male rats at a dose of 5 mg/kg/day; assay type: functional, organism-based
# Outline: (§3)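 Separate dose-response study in male Sprague–Dawley CD rats, 60–80 g, on chow. Oral gavage once daily for 4 days in 1.3% Tween 80 / 0.25% CMC; fasted overnight, bled 24 h after last dose. Apo-A1 by ELISA with rabbit anti-rat primary, alkaline phosphatase-conjugated anti-rabbit IgG and p-nitrophenyl phosphate substrate. HDL-C by FPLC fractionation. Mean ± SEM, six per group.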
# [17] = test system: Rattus norvegicus; test: Effect of compound on serum high-density lipoprotein cholesterol concentration in chow-fed male rats at a dose of 10 mg/kg/day; assay type: functional, organism-based; outline: as §3
# [18] = test system: Rattus norvegicus; test: Effect of compound on serum high-density lipoprotein cholesterol concentration in chow-fed male rats at a dose of 50 mg/kg/day; assay type: functional, organism-based; outline: as §3
# [19] = test system: Rattus norvegicus; test: Effect of compound on very low-density lipoprotein cholesterol levels in 6th group of normal chow-fed male rats after a dose of 50 mg/kg/day; assay type: functional, organism-based
# Outline: (§4)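 Male Sprague–Dawley CD rats (60–80 g) on Purina 5001 chow with a reverse 12 h light/dark cycle. Dosed once daily by oral gavage for 4 days, suspended in 1.3% Tween 80 / 0.25% CMC. Fasted overnight and bled 24 h after the last dose. Serum TC and glycerol-blanked TG measured enzymatically; VLDL-C by FPLC fractionation with cholesterol assay. n=6, mean ± SEM.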
# [20] = test system: Rattus norvegicus; test: Effect of compound on very low-density lipoprotein cholesterol levels in 4th group of normal chow-fed male rats after a dose of 10 mg/kg/day; assay type: functional, organism-based; outline: as §4
# [21] = test system: Rattus norvegicus; test: Effect of compound on very low-density lipoprotein cholesterol levels in 5th group of normal chow-fed male rats after a dose of 20 mg/kg/day; assay type: functional, organism-based; outline: as §4
# [22] = Effect on serum lipids in 4th group of normal chow-fed male rats after a dose of 10 mg/kg/day was evaluated as ratio of total plasma cholesterol levels to high-density lipoprotein cholesterol levels; assay type: functional
# Outline: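 Male Sprague–Dawley CD rats, 60–80 g, chow-fed, dosed by oral gavage daily for 4 days in 1.3% Tween 80/0.25% CMC. Fasted overnight, bled 24 h after the last dose. Serum total cholesterol by enzymatic reagent; HDL-C from cholesterol in FPLC fractions; TPC/HDL-C ratio calculated. Six per group, mean ± SEM.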
# [23] = test system: Rattus norvegicus; test: Effect of compound on low-density lipoprotein cholesterol levels in 5th group of normal chow-fed male rats after a dose of 20 mg/kg/day; assay type: functional, organism-based; outline: as §2
# [24] = test system: Cricetinae gen. sp.; test: Effect of compound on thyroxine levels in 4th group of cholesterol-fed male hamsters at 100 mg/kg/day after 14 days of treatment; conditions: Mesocricetus auratus
# [25] = test system: Cricetinae gen. sp.; test: Effect of compound on aspartate aminotransferase (AST) levels in 3rd group of cholesterol-fed male hamsters at 30 mg/kg/day after 14 days of treatment; conditions: Mesocricetus auratus
# [26] = test system: Cricetinae gen. sp.; test: Effect of compound on very low-density lipoprotein cholesterol levels in 4th group of cholesterol-fed male hamsters at 100 mg/kg/day after 14 days of treatment; conditions: Mesocricetus auratus
structure (smiles),measurement,setting,value
CCN1CC(=O)N(c2cc(Cl)ccc2C)C1=S,Change,[1],-34%
same,Serum level,[2],133 mg/dL
same,Liver weight,[3],9.08 g
same,Body weight,[4],27.5 g
same,Change,[5],53%
same,Level,[6],59 U l-1
same,Level,[7],62 U l-1
same,Level,[8],78 U l-1
same,Level,[9],327 U l-1
same,Level,[10],318 U l-1
same,Liver weight,[11],8.3 g
same,Serum level,[12],61 mg/dL
same,Serum level,[13],5.7 mg/dL
same,Serum level,[14],6 mg/dL
same,Serum level,[15],8.1 mg/dL
same,Serum level,[16],72.9 mg/dL
same,Serum level,[17],73.1 mg/dL
same,Serum level,[18],87.3 mg/dL
same,Serum level,[19],6.5 mg/dL
same,Serum level,[20],3.4 mg/dL
same,Serum level,[21],5.3 mg/dL
same,Ratio,[22],1.39
same,Serum level,[23],8.5 mg/dL
same,Serum level,[24],4.02 µg/dL
same,Level,[25],204 U l-1
same,Serum level,[26],81 mg/dL
